Source: ChEMBL document CHEMBL4130562, “Design, Synthesis, and Antibacterial Evaluation of Oxazolidinones with Fused Heterocyclic C-Ring Substructure” (ACS Med Chem Lett, 2017)
≈ marks a conversion by molar mass, not a printed value.

What was measured:
Streptococcus pyogenes = assay: Antibacterial activity against Streptococcus pyogenes ATCC 19615 by microbroth dilution method; format: functional
[1] = tested on: Staphylococcus epidermidis; assay: Antibacterial activity against Staphylococcus epidermidis ATCC 14990 by microbroth dilution method; format: functional
Staphylococcus aureus [2] = assay: Antibacterial activity against Staphylococcus aureus ATCC 6538P by microbroth dilution method; format: functional
Staphylococcus aureus [3] = assay: Antibacterial activity against linezolid-resistant Staphylococcus aureus by microbroth dilution method; format: functional
Haemophilus influenzae = assay: Antibacterial activity against Haemophilus influenzae ATCC 49247 by microbroth dilution method; format: functional
Staphylococcus aureus [4] = assay: Antibacterial activity against Staphylococcus aureus ATCC 33591 by microbroth dilution method; format: functional
Streptococcus pneumoniae = assay: Antibacterial activity against Streptococcus pneumoniae 55143 by microbroth dilution method; format: functional
Staphylococcus aureus [5] = assay: Antibacterial activity against methicillin-resistant Staphylococcus aureus 1201984 by microbroth dilution method; format: functional
Enterococcus faecium = assay: Antibacterial activity against Enterococcus faecium 19434 by microbroth dilution method; format: functional
Enterococcus faecalis = assay: Antibacterial activity against Enterococcus faecalis ATCC 29212 by microbroth dilution method; format: functional
Staphylococcus aureus [6] = assay: Antibacterial activity against Staphylococcus aureus ATCC 29213 by microbroth dilution method; format: functional
CYP1A2 = target: T1, CYP1A2 (Homo sapiens, UniProt P05177); assay: Inhibition of CYP1A2 (unknown origin) at 10 uM; format: ADME
T1 sequence (P05177 whole entry): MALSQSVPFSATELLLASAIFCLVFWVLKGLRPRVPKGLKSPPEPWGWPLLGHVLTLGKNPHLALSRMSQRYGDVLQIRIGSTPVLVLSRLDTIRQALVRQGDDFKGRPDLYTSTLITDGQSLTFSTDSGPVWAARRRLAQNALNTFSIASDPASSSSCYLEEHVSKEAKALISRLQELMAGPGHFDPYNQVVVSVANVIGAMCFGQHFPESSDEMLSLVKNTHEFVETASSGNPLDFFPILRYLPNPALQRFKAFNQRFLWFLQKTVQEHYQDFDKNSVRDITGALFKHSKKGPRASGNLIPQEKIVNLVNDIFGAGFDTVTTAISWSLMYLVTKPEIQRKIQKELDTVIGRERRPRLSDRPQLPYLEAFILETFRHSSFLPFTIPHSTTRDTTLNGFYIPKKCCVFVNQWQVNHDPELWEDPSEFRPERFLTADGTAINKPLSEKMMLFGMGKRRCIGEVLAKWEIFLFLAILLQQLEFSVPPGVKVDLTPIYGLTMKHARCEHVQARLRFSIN
Procedure, shortened: (§1)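 Each test compound was tested at a single concentration of 10 μM against CYP1A2, 2C8, 2C9, 2C19, 2D6 and 3A4. Results are reported as percent inhibition.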

[7] = Lipophilicity, log D of the compound at pH 7.4; format: physicochemical; settings: buffer
CYP2C8 = target: T2, CYP2C8 (Homo sapiens, UniProt P10632); assay: Inhibition of CYP2C8 (unknown origin) at 10 uM; format: ADME; procedure, shortened: as §1
T2 sequence (P10632 whole entry): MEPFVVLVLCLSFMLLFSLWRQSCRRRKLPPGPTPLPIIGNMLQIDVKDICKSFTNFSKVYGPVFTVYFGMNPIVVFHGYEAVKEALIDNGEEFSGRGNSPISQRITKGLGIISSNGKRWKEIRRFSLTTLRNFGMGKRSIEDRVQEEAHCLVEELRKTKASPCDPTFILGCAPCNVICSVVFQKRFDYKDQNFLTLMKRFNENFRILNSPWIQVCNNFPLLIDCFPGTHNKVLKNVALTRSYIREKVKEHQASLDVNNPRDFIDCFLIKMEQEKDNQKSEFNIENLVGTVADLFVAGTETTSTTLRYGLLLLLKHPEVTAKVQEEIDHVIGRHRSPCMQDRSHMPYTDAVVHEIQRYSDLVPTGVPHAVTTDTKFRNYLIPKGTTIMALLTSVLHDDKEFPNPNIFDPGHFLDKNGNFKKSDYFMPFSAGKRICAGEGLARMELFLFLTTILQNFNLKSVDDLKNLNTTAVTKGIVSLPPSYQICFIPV

[8] = Solubility in pH 1.2 buffer; format: physicochemical
Procedure, shortened: (§2)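 Aqueous solubility was measured in buffers at pH 1.2 and pH 6.8 and reported in μg/mL.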

CYP2C9 = CYP2C9 (Homo sapiens, UniProt P11712); assay: Inhibition of CYP2C9 (unknown origin) at 10 uM; format: ADME; procedure, shortened: as §1
[9] = Metabolic stability in mouse liver microsomes assessed as parent compound remaining level; format: ADME, microsome
Procedure, shortened: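 Compound was incubated with mouse liver microsomes to assess phase I metabolism. Read-out is percent of parent compound remaining.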

[10] = Solubility in pH 6.8 buffer; format: physicochemical; procedure, shortened: as §2
CYP2D6 = CYP2D6 (Homo sapiens, UniProt P10635); assay: Inhibition of CYP2D6 (unknown origin) at 10 uM; format: ADME; procedure, shortened: as §1
CYP2C19 = CYP2C19 (Homo sapiens, UniProt P33261); assay: Inhibition of CYP2C19 (unknown origin) at 10 uM; format: ADME; procedure, shortened: as §1
CYP3A4 = CYP3A4 (Homo sapiens, UniProt P08684); assay: Inhibition of CYP3A4 (unknown origin) at 10 uM; format: ADME; procedure, shortened: as §1
Sequence of CYP3A4 (P08684 whole entry): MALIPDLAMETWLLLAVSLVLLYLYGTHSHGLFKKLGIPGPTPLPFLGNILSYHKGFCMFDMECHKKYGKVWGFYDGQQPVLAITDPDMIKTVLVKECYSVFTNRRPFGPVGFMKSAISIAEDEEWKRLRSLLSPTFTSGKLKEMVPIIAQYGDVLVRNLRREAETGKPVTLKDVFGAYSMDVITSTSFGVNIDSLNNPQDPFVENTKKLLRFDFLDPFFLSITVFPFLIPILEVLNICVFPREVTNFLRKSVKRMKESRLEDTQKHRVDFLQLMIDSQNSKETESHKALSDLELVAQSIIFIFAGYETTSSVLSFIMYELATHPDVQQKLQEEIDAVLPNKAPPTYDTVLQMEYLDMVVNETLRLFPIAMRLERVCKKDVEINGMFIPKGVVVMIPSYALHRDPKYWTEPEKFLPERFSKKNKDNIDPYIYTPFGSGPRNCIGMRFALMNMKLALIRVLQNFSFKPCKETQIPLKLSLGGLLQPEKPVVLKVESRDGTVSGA

Sequence of CYP2C19 (P33261 whole entry): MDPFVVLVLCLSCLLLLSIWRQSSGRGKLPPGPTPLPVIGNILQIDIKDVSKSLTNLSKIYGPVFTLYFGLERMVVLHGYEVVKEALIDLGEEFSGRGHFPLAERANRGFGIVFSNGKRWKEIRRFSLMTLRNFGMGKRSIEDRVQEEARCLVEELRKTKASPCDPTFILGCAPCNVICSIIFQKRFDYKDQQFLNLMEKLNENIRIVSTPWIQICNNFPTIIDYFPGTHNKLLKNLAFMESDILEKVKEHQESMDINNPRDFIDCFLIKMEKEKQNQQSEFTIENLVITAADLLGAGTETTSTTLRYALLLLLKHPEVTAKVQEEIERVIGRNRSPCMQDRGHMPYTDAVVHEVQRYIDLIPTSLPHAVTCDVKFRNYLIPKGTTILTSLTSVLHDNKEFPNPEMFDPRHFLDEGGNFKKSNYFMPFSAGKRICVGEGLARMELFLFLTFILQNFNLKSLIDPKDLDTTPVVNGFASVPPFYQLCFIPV
Sequence of CYP2D6 (P10635 whole entry): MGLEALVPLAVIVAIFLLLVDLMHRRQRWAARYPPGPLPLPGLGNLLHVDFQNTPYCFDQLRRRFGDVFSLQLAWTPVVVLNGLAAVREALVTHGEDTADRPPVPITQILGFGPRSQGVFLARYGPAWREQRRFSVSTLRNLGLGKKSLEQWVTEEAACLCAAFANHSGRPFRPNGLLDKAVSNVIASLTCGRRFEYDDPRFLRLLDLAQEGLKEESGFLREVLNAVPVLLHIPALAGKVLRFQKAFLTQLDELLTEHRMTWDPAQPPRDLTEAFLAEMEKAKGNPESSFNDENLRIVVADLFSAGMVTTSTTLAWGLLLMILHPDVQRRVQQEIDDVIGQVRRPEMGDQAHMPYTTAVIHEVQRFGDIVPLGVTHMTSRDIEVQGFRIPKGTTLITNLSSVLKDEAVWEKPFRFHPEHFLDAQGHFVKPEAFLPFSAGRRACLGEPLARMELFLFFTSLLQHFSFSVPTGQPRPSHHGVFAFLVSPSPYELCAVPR
Sequence of CYP2C9 (P11712 whole entry): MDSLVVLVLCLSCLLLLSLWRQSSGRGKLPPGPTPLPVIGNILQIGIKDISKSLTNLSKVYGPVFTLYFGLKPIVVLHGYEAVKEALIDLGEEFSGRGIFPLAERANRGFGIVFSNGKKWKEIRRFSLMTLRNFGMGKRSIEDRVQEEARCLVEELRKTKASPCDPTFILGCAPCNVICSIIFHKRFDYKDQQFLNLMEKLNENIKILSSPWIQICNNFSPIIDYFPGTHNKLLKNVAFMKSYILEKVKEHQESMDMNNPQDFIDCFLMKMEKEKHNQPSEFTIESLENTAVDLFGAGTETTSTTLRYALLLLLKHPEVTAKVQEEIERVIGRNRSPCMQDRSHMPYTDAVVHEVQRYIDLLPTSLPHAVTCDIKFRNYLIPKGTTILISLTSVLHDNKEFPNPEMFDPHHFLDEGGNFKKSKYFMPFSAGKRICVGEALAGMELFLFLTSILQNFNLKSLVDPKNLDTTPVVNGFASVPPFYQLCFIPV

COC(=O)NC[C@H]1CN(c2ccc(-c3ccc4c(c3)NC(=O)CO4)c(F)c2)C(=O)O1
MIC (Streptococcus pyogenes): 0.06 µg/mL (≈ 0.144 µM)
MIC [1]: 0.06 µg/mL (≈ 0.144 µM)
MIC (Staphylococcus aureus [2]): 0.06 µg/mL (≈ 0.144 µM)
MIC (Staphylococcus aureus [3]): 0.5 µg/mL (≈ 1.2 µM)
MIC (Haemophilus influenzae): 0.125 µg/mL (≈ 0.301 µM)
MIC (Staphylococcus aureus [4]): 0.125 µg/mL (≈ 0.301 µM)
MIC (Streptococcus pneumoniae): 0.06 µg/mL (≈ 0.144 µM)
MIC (Staphylococcus aureus [5]): 0.06 µg/mL (≈ 0.144 µM)
MIC (Enterococcus faecium): 0.06 µg/mL (≈ 0.144 µM)
MIC (Enterococcus faecalis): 0.06 µg/mL (≈ 0.144 µM)
MIC (Staphylococcus aureus [6]): 0.125 µg/mL (≈ 0.301 µM)

CC(=S)NC[C@H]1CN(c2ccc(-c3ccc4c(c3)NC(=O)CO4)c(F)c2)C(=O)O1
MIC (Streptococcus pyogenes): 0.06 µg/mL (≈ 0.144 µM)
MIC [1]: 0.06 µg/mL (≈ 0.144 µM)
MIC (Staphylococcus aureus [2]): 0.06 µg/mL (≈ 0.144 µM)
MIC (Staphylococcus aureus [3]): 0.125 µg/mL (≈ 0.301 µM)
MIC (Haemophilus influenzae): 0.125 µg/mL (≈ 0.301 µM)
MIC (Staphylococcus aureus [4]): 0.125 µg/mL (≈ 0.301 µM)
MIC (Streptococcus pneumoniae): 0.06 µg/mL (≈ 0.144 µM)
MIC (Staphylococcus aureus [5]): 0.06 µg/mL (≈ 0.144 µM)
MIC (Enterococcus faecium): 0.06 µg/mL (≈ 0.144 µM)
MIC (Enterococcus faecalis): 0.06 µg/mL (≈ 0.144 µM)
MIC (Staphylococcus aureus [6]): 0.06 µg/mL (≈ 0.144 µM)

CC(=O)NC[C@H]1CN(c2ccc(-c3ccc4c(c3)NC(=O)CO4)c(F)c2)C(=O)O1
inhibition at 10 µM (CYP1A2): 6%
logD [7]: 1.9
MIC (Streptococcus pyogenes): 0.06 µg/mL (≈ 0.15 µM)
inhibition at 10 µM (CYP2C8): 12%
MIC [1]: 0.06 µg/mL (≈ 0.15 µM)
MIC (Staphylococcus aureus [2]): 0.125 µg/mL (≈ 0.313 µM)
solubility [8]: 22 µg/mL (≈ 55.1 µM)
MIC (Staphylococcus aureus [3]): 1 µg/mL (≈ 2.5 µM)
inhibition at 10 µM (CYP2C9): 13%
MIC (Haemophilus influenzae): 0.25 µg/mL (≈ 0.626 µM)
Stability [9]: 84%
MIC (Staphylococcus aureus [4]): 0.5 µg/mL (≈ 1.25 µM)
MIC (Streptococcus pneumoniae): 0.06 µg/mL (≈ 0.15 µM)
solubility [10]: 15 µg/mL (≈ 37.6 µM)
inhibition at 10 µM (CYP2D6): 10%
MIC (Staphylococcus aureus [5]): 0.5 µg/mL (≈ 1.25 µM)
MIC (Enterococcus faecium): 0.03 µg/mL (≈ 0.0751 µM)
MIC (Enterococcus faecalis): 0.03 µg/mL (≈ 0.0751 µM)
MIC (Staphylococcus aureus [6]): 0.125 µg/mL (≈ 0.313 µM)
inhibition at 10 µM (CYP2C19): 20%
inhibition at 10 µM (CYP3A4): 0%

CS(=O)(=O)NC[C@H]1CN(c2ccc(-c3ccc4c(c3)NC(=O)CO4)c(F)c2)C(=O)O1
MIC (Streptococcus pyogenes): 0.25 µg/mL (≈ 0.574 µM)
MIC [1]: 0.5 µg/mL (≈ 1.15 µM)
MIC (Staphylococcus aureus [2]): 0.25 µg/mL (≈ 0.574 µM)
MIC (Staphylococcus aureus [3]): 8 µg/mL (≈ 18.4 µM)
MIC (Haemophilus influenzae): 0.5 µg/mL (≈ 1.15 µM)
MIC (Staphylococcus aureus [4]): 1 µg/mL (≈ 2.3 µM)
MIC (Streptococcus pneumoniae): 0.25 µg/mL (≈ 0.574 µM)
MIC (Staphylococcus aureus [5]): 1 µg/mL (≈ 2.3 µM)
MIC (Enterococcus faecium): 0.125 µg/mL (≈ 0.287 µM)
MIC (Enterococcus faecalis): 0.25 µg/mL (≈ 0.574 µM)
MIC (Staphylococcus aureus [6]): 8 µg/mL (≈ 18.4 µM)

O=C(CO)NC[C@H]1CN(c2ccc(-c3ccc4c(c3)NC(=O)CO4)c(F)c2)C(=O)O1
MIC (Streptococcus pyogenes): 0.125 µg/mL (≈ 0.301 µM)
MIC [1]: 0.25 µg/mL (≈ 0.602 µM)
MIC (Staphylococcus aureus [2]): 0.25 µg/mL (≈ 0.602 µM)
MIC (Staphylococcus aureus [3]): 4 µg/mL (≈ 9.63 µM)
MIC (Haemophilus influenzae): 0.5 µg/mL (≈ 1.2 µM)
MIC (Staphylococcus aureus [4]): 1 µg/mL (≈ 2.41 µM)
MIC (Streptococcus pneumoniae): 0.125 µg/mL (≈ 0.301 µM)
MIC (Staphylococcus aureus [5]): 1 µg/mL (≈ 2.41 µM)
MIC (Enterococcus faecium): 0.06 µg/mL (≈ 0.144 µM)
MIC (Enterococcus faecalis): 0.06 µg/mL (≈ 0.144 µM)
MIC (Staphylococcus aureus [6]): 1 µg/mL (≈ 2.41 µM)

O=C1COc2ccc(-c3ccc(N4C[C@H](CO)OC4=O)cc3F)cc2N1
inhibition at 10 µM (CYP1A2): 4%
logD [7]: 1.9
MIC (Streptococcus pyogenes): < 0.06 µg/mL
inhibition at 10 µM (CYP2C8): 0%
MIC [1]: < 0.06 µg/mL
MIC (Staphylococcus aureus [2]): < 0.06 µg/mL
solubility [8]: 4.4 µg/mL (≈ 12.3 µM)
MIC (Staphylococcus aureus [3]): 1 µg/mL (≈ 2.79 µM)
inhibition at 10 µM (CYP2C9): 12%
MIC (Haemophilus influenzae): 0.5 µg/mL (≈ 1.4 µM)
Stability [9]: 113%
MIC (Staphylococcus aureus [4]): 0.5 µg/mL (≈ 1.4 µM)
MIC (Streptococcus pneumoniae): < 0.06 µg/mL
solubility [10]: 5.2 µg/mL (≈ 14.5 µM)
inhibition at 10 µM (CYP2D6): 4%
MIC (Staphylococcus aureus [5]): 0.5 µg/mL (≈ 1.4 µM)
MIC (Enterococcus faecium): < 0.06 µg/mL
MIC (Enterococcus faecalis): < 0.06 µg/mL
MIC (Staphylococcus aureus [6]): 0.125 µg/mL (≈ 0.349 µM)
inhibition at 10 µM (CYP2C19): 29%
inhibition at 10 µM (CYP3A4): 0%

Cl.N=C(N)NC[C@H]1CN(c2ccc(-c3ccc4c(c3)NC(=O)CO4)c(F)c2)C(=O)O1
MIC (Streptococcus pyogenes): > 32 µg/mL
MIC [1]: > 32 µg/mL
MIC (Staphylococcus aureus [2]): > 32 µg/mL
MIC (Staphylococcus aureus [3]): > 32 µg/mL
MIC (Haemophilus influenzae): > 32 µg/mL
MIC (Staphylococcus aureus [4]): > 32 µg/mL
MIC (Streptococcus pneumoniae): > 32 µg/mL
MIC (Staphylococcus aureus [5]): > 32 µg/mL
MIC (Enterococcus faecium): > 32 µg/mL
MIC (Enterococcus faecalis): > 32 µg/mL
MIC (Staphylococcus aureus [6]): > 32 µg/mL

C[C@H]1COc2c(N3CCN(C)CC3)c(F)cc3c(=O)c(C(=O)O)cn1c23.C[C@H]1COc2c(N3CCN(C)CC3)c(F)cc3c(=O)c(C(=O)O)cn1c23.O [LEVOFLOXACIN]
MIC (Streptococcus pyogenes): 0.06 µg/mL
MIC [1]: 0.5 µg/mL
MIC (Staphylococcus aureus [2]): 0.125 µg/mL
MIC (Staphylococcus aureus [3]): > 32 µg/mL
MIC (Haemophilus influenzae): 0.06 µg/mL
MIC (Staphylococcus aureus [4]): 0.25 µg/mL
MIC (Streptococcus pneumoniae): 0.125 µg/mL
MIC (Staphylococcus aureus [5]): 16 µg/mL
MIC (Enterococcus faecium): 4 µg/mL
MIC (Enterococcus faecalis): 0.25 µg/mL
MIC (Staphylococcus aureus [6]): 0.125 µg/mL
